Bioassay records from PubChem BioAssay.
GSK3 alpha inh = blockers of GSK3A enzyme activity – biochemical, luminescence, cell-free homogeneous, HTS, primary screen | Glycogen synthase kinase-3 alpha (Homo sapiens), P49840 | GSK-3 alpha kinase, ADP-Glo luminescence, 60 min | inhibition, % at 10 µM | 0.1% of 320,000 active | AID 2650, 2010;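 active means more than half of replicates show inhibition above 20%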;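 further: GST-tagged GSK-3 alpha with peptide substrate and 25 µM ATP; 0% = DMSO neutral wells and 100% = GW8510 positive control wells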
Target sequence (P49840 whole entry, looked up): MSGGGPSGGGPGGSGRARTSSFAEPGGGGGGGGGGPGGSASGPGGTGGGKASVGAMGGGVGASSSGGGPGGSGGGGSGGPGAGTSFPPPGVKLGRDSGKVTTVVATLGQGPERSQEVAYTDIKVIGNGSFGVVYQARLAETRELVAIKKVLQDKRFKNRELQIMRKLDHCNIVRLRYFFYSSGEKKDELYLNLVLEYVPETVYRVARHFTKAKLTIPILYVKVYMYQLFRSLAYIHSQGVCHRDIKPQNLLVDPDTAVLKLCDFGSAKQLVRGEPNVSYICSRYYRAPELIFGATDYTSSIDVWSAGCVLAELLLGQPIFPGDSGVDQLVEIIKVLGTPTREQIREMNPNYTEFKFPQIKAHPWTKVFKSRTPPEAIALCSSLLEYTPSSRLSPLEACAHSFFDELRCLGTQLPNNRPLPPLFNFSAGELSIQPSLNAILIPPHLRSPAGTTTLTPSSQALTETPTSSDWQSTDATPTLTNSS
GSK3beta inhib = human GSK3beta kinase inhibitors, primary screen, biochemical, cell-free homogeneous, HTS; GST-GSK3beta kinase, ADP-Glo luminescence, 60 min; stronger effect = lower value; 0.038% of 300,000 active; activity score (negative = inhibition), % at 10 µM;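 active means more than half of replicate wells score below -50%, meaning over 50% inhibition versus plate controls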;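 further: 0% = median DMSO wells and -100% = median GW8510 positive control wells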
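Test system: GST-fused GSK3beta enzyme, cell-free | Quantity: 1.6 ng GST-GSK3beta enzyme per well | Reagent: 25 µM ATP with peptide substrate | Schedule: 60 min enzyme reaction, room temperature | Signal: Luminescent ADP-Glo measurement of ADP formed | Read-out basis: Score relative to plate controls | Control set: DMSO and 20 µM GW8510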
SR-BI uptake up = activators of SR-BI mediated DiI-HDL uptake, primary screen, ldlA[mSR-BI] CHO cells, DiI fluorescence. activation, % at 12.5 µM. 3 h; 100 = double the neutral-control signal. 0.096% of 320,000 active;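 active means mean replicate activation of at least 60% and every replicate at or above 60%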;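 further: 0% = median plate neutral-control signal and 100% = twice that signal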
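Material: SR-BI-overexpressing, LDLR-lacking CHO cells | Dosing: Single compound concentration, delivered by pin transfer | Probe or stimulus: Labelled HDL, 10 µg/mL | Signal: Bottom-read cell fluorescence after medium removal, ex 550/em 595 nm | Schedule: 3 h, 37 °C | Evaluation: HDL uptake via cellular fluorescence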
CDK5 p35 inh = inhibitors of human CDK5/p35 kinase, primary screen, biochemical, single concentration; Cyclin-dependent kinase 5 (Homo sapiens) + Cyclin-dependent kinase 5 activator 1 (Homo …; Recombinant CDK5/p35, ADP-Glo luminescence, 60 min; inhibition, % at 10 µM; 0.01% of 330,000 active; AID 488839, 2010;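 active means highest replicate inhibition of at least 50% and at least 75% of replicates reaching 50%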;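 further: plate controls were DMSO neutral control for no effect and GW8510 at 10 µM for full effect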
SR-BI DiI inh = inhibitors of SR-BI mediated HDL lipid uptake, primary screen, ldlA[mSR-BI] cells, fluorescence, single point | ldlA[mSR-BI] CHO cells, DiI-HDL uptake fluorescence, 3 h | AID 488896, 2010 | inhibition, % at 12.5 µM | 0.96% of 320,000 active | Scavenger receptor class B member 1 (Mus musculus), Q61009;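 active means mean replicate inhibition of at least 70% and a set share of replicates each scoring 70 or more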;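 further: 0% = median of neutral control wells and 100% = median of positive control wells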
An asterisk follows results filed as active; ? = inconclusive; nt = no result shown. Sampled rows, rich in hits. Any-hit rate of the full collection: about 1.1%.

SMILES	GSK3 alpha inh	GSK3beta inhib	SR-BI uptake up	CDK5 p35 inh	SR-BI DiI inh
O=c1[nH]c(=S)[nH]cc1Oc1ccccc1	nt	nt	21	0	-21
CNc1sc(C(=O)c2cccs2)c(N)c1-c1nc2ccccc2s1	2	-4	-95	0	95*
COc1ccc(-c2nc(CS(=O)(=O)CC(=O)NCCc3ccc(C)cc3)c(C)o2)cc1	-2	nt	nt	2	99*
Fc1ccc(-c2cc3nc(-c4ccccc4)cc(N4CCOCC4)n3n2)cc1	0	0	-73	0	73*
COc1cc(OC)cc(C(=O)OC(C)C(=O)NC2CCCc3ccccc32)c1 (configuration not stated)	nt	nt	-21	0	21
COc1ccc(C(C)=O)cc1COc1ccc(F)cc1	-1	0	-17	0	17
COc1ccccc1NS(=O)(=O)c1cc(NC(=O)Nc2ccc(Cl)cc2Cl)ccc1N1CCCCC1	2	-1	-44	1	44
Oc1ccc(Br)cc1-c1cc(-c2ccc(Cl)cc2)n[nH]1	6	-1	-75	-1	75*
CCOc1cc(/C=N/Nc2nc(-c3cccc(S(=O)(=O)N4CCCC4)c3)cs2)ccc1O	-1	-1	-98	2	98*
CCN(CC)Cc1c(C(=O)N/N=C/c2cccnc2)nnn1-c1nonc1N	53*	0	nt	-2	nt
COc1cc(NC(=O)c2cccc([N+](=O)[O-])c2)ccc1NC(=O)c1ccco1	-2	2	-89	0	89*
CCOc1ccc(NC(=O)CN(C)C(=O)c2ccc3c(c2)C(=O)N(CCC(C)C)C3=O)cc1OCC	-2	1	-78	-1	78*
COc1ccc(OC)c(/C=C/C(=O)Nc2cccc(S(=O)(=O)N3CCCC3)c2)c1	1	0	-87	2	87*
COc1cc(C(=O)Nc2cccc(S(=O)(=O)N3CCCC3)c2)c([N+](=O)[O-])cc1OC	-2	2	-74	1	74*
CCN1/C(=C/c2ccc3ccccc3[n+]2CC)C=Cc2ccccc21	25	0	-87	8	87*
COc1ccc(/C=N/NC(=O)c2cc(-c3cccnc3)nc3ccccc23)c(OC)c1	0	5	-74	2	74*
O=C(Nc1ccc2oc(=O)ccc2c1)c1ccc(-c2ccccc2[N+](=O)[O-])o1	-3	-1	-78	-1	78*
CCC1(C)NC(=O)N(CC(=O)Nc2sc3c(c2C(N)=O)CCC3)C1=O (configuration not stated)	58*	-33	-17	7	17
CCOc1ccccc1/C=C/c1onc(C)c1S(=O)(=O)N1CCC(C(=O)NC)CC1	-2	2	-72	-1	?
Cc1c(C(=O)N/N=C/c2c(O)ccc3ccccc23)nnn1-c1nonc1N	-2	4	-10	1	10
COc1cc(CNc2nc(C)c([N+](=O)[O-])c(C)c2C#N)cc(OC)c1	-1	0	-76	1	76*
O=C(CSc1ccccn1)Nc1cccc(S(=O)(=O)N2CCCC2)c1	-7	nt	-5	-1	5
COCCNC(=S)Nc1cc2oc3ccccc3c2cc1OC	-2	-1	-93	-2	93*
CCN1C(=O)/C(=C2\C=Cc3ccccc3N2CC)SC1=S	3	0	-74	3	74*
CC1(C)Oc2ccccc2OC1(O)c1ccc2ccccc2n1 (configuration not stated)	-1	1	22	-1	-22
SMILES	GSK3 alpha inh	GSK3beta inhib	SR-BI uptake up	CDK5 p35 inh	SR-BI DiI inh
Cc1cc(NC(=O)CCSc2ccccc2)no1	0	-15	25	1	-25
O=C(c1ccc(S(=O)(=O)NCc2ccco2)cc1)N1CCN(c2ccc(F)cc2)CC1	-5	nt	-27	1	27
Cn1cnc2c(cnn2C)c1=O	nt	nt	19	0	-19
COc1ccc(C)cc1NC(=O)C1CCN(C(=O)Cc2ccccc2)CC1	0	0	-76	2	76*
CCc1cc2c(COC(=O)c3cc(S(=O)(=O)N4CCOCC4)ccc3F)cc(=O)oc2cc1O	2	nt	-78	1	78*
Cc1ccccc1C(=O)O[C@H]1[C@H](Cc2ccccc2)NS(=O)(=O)[C@H]2CC3C=C[C@]12O3	-1	nt	49	-1	-49
COCCNC(=O)CCN1N=C(c2ccccc2)CCC1=O	0	6	3	0	-3
COc1ccc(CC(=O)OCC(=O)NCc2ccccc2Cl)cc1OC	nt	-3	80*	-1	-80
COc1ccc2ccccc2c1/C=N/NC(=O)c1nnn(-c2nonc2N)c1C(C)C	4	2	-77	-1	77*
Nc1nonc1-n1nnc(C(=O)N/N=C/c2ccccc2F)c1CN1CCOCC1	9	-34	nt	-1	nt
O=C(Nc1ccc2oc(=O)ccc2c1)c1ccc(-c2cccc([N+](=O)[O-])c2)o1	0	-2	nt	nt	nt
Cc1ccc(C(=O)Nc2nc3ccc(S(C)(=O)=O)cc3s2)cc1C	1	0	-59	0	59
Oc1c(Br)cc(Br)cc1/C=N/NC(=S)N[C@H]1CC2C=CC1C2 (some centres not stated)	-3	-1	-78	0	78*
CCOc1cc(NC(=O)C2CC2)c(OCC)cc1NC(=O)c1cc(OC)c(OC)c(OC)c1	1	-2	-23	3	23
Cc1cccc(N2CCc3c2nc2ccc(Br)cc2c3N)c1	6	4	-91	0	91*
O=C(COC(=O)c1cc([N+](=O)[O-])ccc1N1CCOCC1)Nc1c(Cl)cccc1C(F)(F)F	-3	-2	-41	-3	41
COc1cc(C(=O)Nc2ccc(NC(=O)c3ccco3)nc2)cc(OC)c1OC	2	3	-72	-2	72*
CCOc1cc(/C=N/NC(=O)c2ccc(CN3CCOCC3)cc2)ccc1OC	3	-1	-48	0	48
COc1ccc(/C=C/C(=O)OCC(=O)NC(=O)NC(C)(C)C)cc1	0	-4	4	-3	-4
O=C(CN1CC[n+]2c(-c3cccs3)csc21)c1ccc(-c2ccccc2)cc1	6	-1	-77	1	77*
N#CCOC(=O)[C@H](Cc1c[nH]c2ccccc12)NS(=O)(=O)c1ccc(Cl)cc1	-2	-2	3	2	-3
